According to ChEMBL document CHEMBL1124981, “Binding of indolylalkylamines at 5-HT2 serotonin receptors: examination of a hydrophobic binding region” (J Med Chem, 1990):

Experiments:
[1] = molecular target: T1, 5-hydroxytryptamine receptor 1A (Rattus norvegicus, UniProt P19327); assay: Binding affinity against 5-hydroxytryptamine 1A receptor using [3H]-8-OH-DPAT as radioligand
T1 sequence (P19327 whole entry): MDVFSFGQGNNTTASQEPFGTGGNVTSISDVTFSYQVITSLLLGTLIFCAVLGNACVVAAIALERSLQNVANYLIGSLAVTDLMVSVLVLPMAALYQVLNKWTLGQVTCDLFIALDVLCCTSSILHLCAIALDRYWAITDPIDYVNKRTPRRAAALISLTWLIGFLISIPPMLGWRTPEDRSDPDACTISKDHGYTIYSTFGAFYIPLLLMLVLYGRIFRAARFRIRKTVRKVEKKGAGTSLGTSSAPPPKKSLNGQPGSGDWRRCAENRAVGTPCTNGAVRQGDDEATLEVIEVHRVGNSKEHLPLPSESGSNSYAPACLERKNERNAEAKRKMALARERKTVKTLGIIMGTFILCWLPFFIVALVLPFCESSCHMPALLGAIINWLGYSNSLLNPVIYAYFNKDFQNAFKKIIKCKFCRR
Method in brief: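 Rat hippocampal homogenate (5 mg tissue) with [3H]-8-OH-DPAT; 10 μM 8-OH-DPAT defines nonspecific binding. Buffer: 50 mM Tris-HCl, 0.5 mM Na2EDTA, 10 mM MgSO4, pH 7.4, 10 μM pargyline, 0.1% ascorbate.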

[2] = molecular target: Serotonin 2 (5-HT2) receptor (Rattus norvegicus, UniProt P30994+P08909+P14842); assay: Binding affinity against 5-hydroxytryptamine 2 receptor using [3H]ketanserin as radioligand; format: protein assay
Method in brief: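 Rat brain tissue homogenized in 50 mM Tris-HCl, 0.5 mM Na2EDTA, 10 mM MgSO4, pH 7.4, and centrifuged twice at 30000g. Assay buffer adds 10 μM pargyline and 0.1% ascorbate.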

`CC(N)Cc1c[nH]c2ccccc12` (centres undefined) was tested, and the Ki [1] was 530 nM.
For `COc1ccc2[nH]cc(CC(C)N)c2c1` (centres undefined), the Ki [1] was 7 nM and the Ki [2] was 345 nM.
`CCCn1cc(CC(C)N)c2ccccc21` (centres undefined) was tested, and the Ki [1] was 715 nM and the Ki [2] was 1550 nM.
With `CC(N)Cc1cc[nH]c1` (centres undefined) the Ki [1] was > 10000 nM and the Ki [2] was > 10000 nM.
`CCCCCc1cccc2c(CC(C)N)c[nH]c12` (centres undefined) was tested, and the Ki [1] was 6850 nM and the Ki [2] was 140 nM.
For `CCCn1cc(CC(C)N)c2cc(OC)ccc21` (centres undefined), the Ki [2] was 635 nM.
With `CCCn1ccc(CC(C)N)c1` (centres undefined) the Ki [1] was > 10000 nM and the Ki [2] was > 10000 nM.
`CCCCCn1cc(CC(C)N)c2ccccc21` (centres undefined) gave a Ki [1] of 2400 nM and a Ki [2] of 100 nM.
In the case of `CCCc1cccc2c(CC(C)N)c[nH]c12` (centres undefined), the Ki [1] is reported as 1000 nM and the Ki [2] is reported as 1040 nM.
In the case of `CCCCCCCCn1cc(CC(C)N)c2ccccc21` (centres undefined), the Ki [1] is reported as 78 nM and the Ki [2] is reported as 280 nM.
`CC(N)Cc1cn(Cc2ccccc2)c2ccccc12` (centres undefined) was tested, and the Ki [1] was 30 nM and the Ki [2] was 160 nM.
With `CCCCCn1ccc(CC(C)N)c1` (centres undefined) the Ki [1] was 7500 nM and the Ki [2] was 5200 nM.
In the case of `COc1ccc2c(c1)c(CC(C)N)cn2Cc1ccccc1` (centres undefined), the Ki [1] is reported as > 10000 nM and the Ki [2] is reported as 250 nM.
